tested on: Human alphaherpesvirus 1; assay: Inhibition of HSV-1 ribonucleotide reductase; design: concentration or dose not given beside the values; conditions: concentration not given here
Summary of the method: (§1)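 Partially purified HSV-1 ribonucleotide reductase, assayed by reduction of purified [14C]CDP in 200 mM Hepes Na+ pH 7.7, 10 mM dithiothreitol, 2 μM CDP (500 Ci/mol, 3–4 × Km), with and without 5 μM inhibitor unless otherwise indicated. First-order kinact (per hour) and v0 of decelerating product time courses come from iterative nonlinear least squares. kinact is the net increase over the uninhibited control, and % inhibition refers to v0.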

Row | inhibition | SMILES
1 | 61% | C/C(=N\N=C(/S)N/N=C(\S)Nc1ccc(Cl)cc1)c1ccccn1
2 | 25% | C/C(=N\N=C(/S)N/N=C(\S)Nc1ccc(C)cc1)c1ccccn1
3 | 6% | C/C(=N\N=C(/S)N/N=C(\S)Nc1ccccc1C(F)(F)F)c1ccccn1
4 | 8% | C/C(=N\N=C(/S)N/N=C(\S)Nc1cc(Cl)ccc1Cl)c1ccccn1
5 | 15% | C/C(=N\N=C(/S)N/N=C(\S)Nc1cccc(Br)c1)c1ccccn1
6 | 7% | C/C(=N\N=C(/S)N/N=C(\S)Nc1ccc(Cl)c([N+](=O)[O-])c1)c1ccccn1
7 | 50% | C/C(=N\N=C(/S)N/N=C(\S)Nc1cccc(Cl)c1)c1ccccn1

Further lines, the compound ahead of its results:

Row | SMILES | inhibition
8 | C/C(=N\N=C(/S)N/N=C(\S)Nc1ccc([N+](=O)[O-])cc1)c1ccccn1 | 14%
9 | C/C(=N\Nc1nnc(Nc2ccccc2Cl)s1)c1ccccn1 | 53%
10 | C/C(=N\N=C(/S)N/N=C(\S)Nc1ccccc1Cl)c1cccc[n+]1[O-] | 11%
11 | CC(C)C/C(=N\N=C(/S)N/N=C(\S)Nc1ccccc1Cl)c1ccccn1 | 38%
12 | C/C(=N\N=C(/S)N/N=C(\S)Nc1ccccn1)c1ccccn1 | 57%
13 | COc1c(Cl)cccc1/N=C(\S)N/N=C(\S)N/N=C(\C)c1ccccn1 | 0%
14 | C/C(=N\N=C(/S)N/N=C(\S)Nc1ccc(C#N)cc1)c1ccccn1 | 0%
15 | C/C(=N\N=C(/S)N/N=C(\S)NC1CCCC1)c1ccccn1 | 7%
16 | C/C(=N\NC(=O)N/N=C(\S)Nc1ccccc1Cl)c1ccccn1 | 30%
17 | COc1ccccc1/N=C(\S)N/N=C(\S)N/N=C(\C)c1ccccn1 | 0%

tested on: Human alphaherpesvirus 1; assay: Inhibitory index against HSV-1 ribonucleotide reductase; conditions: not given
Summary of the method: (§2)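 Index per eq 1 combines kinact and percent inhibition of initial velocity from reductase reactions ±5 μM inhibitor (unless otherwise indicated). 0.99 is subtracted from the calculated ratio, so a non-inhibiting, non-inactivating compound scores zero. HSV-1 and human enzymes were assayed under their respective conditions.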

Row | Inhibitory index | SMILES
18 | 99 | C/C(=N\N=C(/S)N/N=C(\S)Nc1ccc(Cl)cc1)c1ccccn1
19 | 21 | C/C(=N\N=C(/S)N/N=C(\S)Nc1ccc(C)cc1)c1ccccn1
20 | 11 | C/C(=N\N=C(/S)N/N=C(\S)Nc1ccccc1C(F)(F)F)c1ccccn1
21 | 59 | C/C(=N\N=C(/S)N/N=C(\S)Nc1cc(Cl)ccc1Cl)c1ccccn1
22 | 47 | C/C(=N\N=C(/S)N/N=C(\S)Nc1cccc(Br)c1)c1ccccn1
23 | 48 | C/C(=N\N=C(/S)N/N=C(\S)Nc1ccc(Cl)c([N+](=O)[O-])c1)c1ccccn1
24 | 72 | C/C(=N\N=C(/S)N/N=C(\S)Nc1cccc(Cl)c1)c1ccccn1

Continued, compound first:

Row | SMILES | Inhibitory index
25 | C/C(=N\N=C(/S)N/N=C(\S)Nc1ccc([N+](=O)[O-])cc1)c1ccccn1 | 38
26 | C/C(=N\Nc1nnc(Nc2ccccc2Cl)s1)c1ccccn1 | 32
27 | C/C(=N\N=C(/S)N/N=C(\S)Nc1ccccc1Cl)c1cccc[n+]1[O-] | 1.2
28 | CC(C)C/C(=N\N=C(/S)N/N=C(\S)Nc1ccccc1Cl)c1ccccn1 | 23
29 | C/C(=N\N=C(/S)N/N=C(\S)Nc1ccccn1)c1ccccn1 | 65
30 | COc1c(Cl)cccc1/N=C(\S)N/N=C(\S)N/N=C(\C)c1ccccn1 | 25
31 | C/C(=N\N=C(/S)N/N=C(\S)Nc1ccc(C#N)cc1)c1ccccn1 | 29
32 | C/C(=N\N=C(/S)N/N=C(\S)NC1CCCC1)c1ccccn1 | 13
33 | C/C(=N\NC(=O)N/N=C(\S)Nc1ccccc1Cl)c1ccccn1 | 7.5
34 | COc1ccccc1/N=C(\S)N/N=C(\S)N/N=C(\C)c1ccccn1 | 23

tested on: Human alphaherpesvirus 1; assay: Inactivation of HSV-1 ribonucleotide reductase at rate constant K inact; conditions: not given; summary of the method: as §1

Row | kinact | SMILES
35 | 39 h⁻¹ | C/C(=N\N=C(/S)N/N=C(\S)Nc1ccc(Cl)cc1)c1ccccn1
36 | 16 h⁻¹ | C/C(=N\N=C(/S)N/N=C(\S)Nc1ccc(C)cc1)c1ccccn1
37 | 10 h⁻¹ | C/C(=N\N=C(/S)N/N=C(\S)Nc1ccccc1C(F)(F)F)c1ccccn1
38 | 55 h⁻¹ | C/C(=N\N=C(/S)N/N=C(\S)Nc1cc(Cl)ccc1Cl)c1ccccn1
39 | 40 h⁻¹ | C/C(=N\N=C(/S)N/N=C(\S)Nc1cccc(Br)c1)c1ccccn1
40 | 45 h⁻¹ | C/C(=N\N=C(/S)N/N=C(\S)Nc1ccc(Cl)c([N+](=O)[O-])c1)c1ccccn1
41 | 36 h⁻¹ | C/C(=N\N=C(/S)N/N=C(\S)Nc1cccc(Cl)c1)c1ccccn1

The remaining lines, values behind:

Row | SMILES | kinact
42 | C/C(=N\N=C(/S)N/N=C(\S)Nc1ccc([N+](=O)[O-])cc1)c1ccccn1 | 33 h⁻¹
43 | C/C(=N\Nc1nnc(Nc2ccccc2Cl)s1)c1ccccn1 | 15 h⁻¹
44 | C/C(=N\N=C(/S)N/N=C(\S)Nc1ccccc1Cl)c1cccc[n+]1[O-] | 1 h⁻¹
45 | CC(C)C/C(=N\N=C(/S)N/N=C(\S)Nc1ccccc1Cl)c1ccccn1 | 14 h⁻¹
46 | C/C(=N\N=C(/S)N/N=C(\S)Nc1ccccn1)c1ccccn1 | 28 h⁻¹
47 | COc1c(Cl)cccc1/N=C(\S)N/N=C(\S)N/N=C(\C)c1ccccn1 | 25 h⁻¹
48 | C/C(=N\N=C(/S)N/N=C(\S)Nc1ccc(C#N)cc1)c1ccccn1 | 29 h⁻¹
49 | C/C(=N\N=C(/S)N/N=C(\S)NC1CCCC1)c1ccccn1 | 12 h⁻¹
50 | C/C(=N\NC(=O)N/N=C(\S)Nc1ccccc1Cl)c1ccccn1 | 5 h⁻¹
51 | COc1ccccc1/N=C(\S)N/N=C(\S)N/N=C(\C)c1ccccn1 | 23 h⁻¹

biological target: T1, Ribonucleoside-diphosphate reductase RR1 (Homo sapiens) (UniProt P23921+Q7LG56+P31350); assay: Inhibition of human ribonucleotide reductase; assay type: protein-complex assay; design: concentration or dose not given beside the values; conditions: concentration not given here
Summary of the method: (§3)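 The ATP contributed about 3 μM iron, keeping inhibitors iron-complexed. Reactions ran ±5 μM inhibitor unless otherwise indicated. kinact (per hour, net over the control) and v0 came from iterative nonlinear least-squares fits of decelerating time courses.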

Row | inhibition | SMILES
52 | 73% | C/C(=N\N=C(/S)N/N=C(\S)Nc1ccc(Cl)cc1)c1ccccn1
53 | 64% | C/C(=N\N=C(/S)N/N=C(\S)Nc1ccc(C)cc1)c1ccccn1
54 | 43% | C/C(=N\N=C(/S)N/N=C(\S)Nc1ccccc1C(F)(F)F)c1ccccn1
55 | 20% | C/C(=N\N=C(/S)N/N=C(\S)Nc1cc(Cl)ccc1Cl)c1ccccn1
56 | 21% | C/C(=N\N=C(/S)N/N=C(\S)Nc1cccc(Br)c1)c1ccccn1
57 | 20% | C/C(=N\N=C(/S)N/N=C(\S)Nc1ccc(Cl)c([N+](=O)[O-])c1)c1ccccn1
58 | 48% | C/C(=N\N=C(/S)N/N=C(\S)Nc1cccc(Cl)c1)c1ccccn1

Further lines, the compound ahead of its results:

Row | SMILES | inhibition
59 | C/C(=N\N=C(/S)N/N=C(\S)Nc1ccc([N+](=O)[O-])cc1)c1ccccn1 | 56%
60 | CC(C)C/C(=N\N=C(/S)N/N=C(\S)Nc1ccccc1Cl)c1ccccn1 | 25%
61 | C/C(=N\N=C(/S)N/N=C(\S)Nc1ccccn1)c1ccccn1 | 67%
62 | COc1c(Cl)cccc1/N=C(\S)N/N=C(\S)N/N=C(\C)c1ccccn1 | 50%
63 | C/C(=N\N=C(/S)N/N=C(\S)Nc1ccc(C#N)cc1)c1ccccn1 | 64%
64 | C/C(=N\N=C(/S)N/N=C(\S)NC1CCCC1)c1ccccn1 | 64%
65 | COc1ccccc1/N=C(\S)N/N=C(\S)N/N=C(\C)c1ccccn1 | 44%

biological target: T1, Ribonucleoside-diphosphate reductase RR1 (Homo sapiens); assay: Inhibitory index against human ribonucleotide reductase; assay type: protein-complex assay; conditions: not given; summary of the method: as §2

Row | Inhibitory index | SMILES
66 | 2.6 | C/C(=N\N=C(/S)N/N=C(\S)Nc1ccc(Cl)cc1)c1ccccn1
67 | 7 | C/C(=N\N=C(/S)N/N=C(\S)Nc1ccc(C)cc1)c1ccccn1
68 | 5.9 | C/C(=N\N=C(/S)N/N=C(\S)Nc1ccccc1C(F)(F)F)c1ccccn1
69 | 0.24 | C/C(=N\N=C(/S)N/N=C(\S)Nc1cc(Cl)ccc1Cl)c1ccccn1
70 | 2.8 | C/C(=N\N=C(/S)N/N=C(\S)Nc1cccc(Br)c1)c1ccccn1
71 | 0.24 | C/C(=N\N=C(/S)N/N=C(\S)Nc1ccc(Cl)c([N+](=O)[O-])c1)c1ccccn1
72 | 0.9 | C/C(=N\N=C(/S)N/N=C(\S)Nc1cccc(Cl)c1)c1ccccn1

Second part, the compound before the results:

Row | SMILES | Inhibitory index
73 | C/C(=N\N=C(/S)N/N=C(\S)Nc1ccc([N+](=O)[O-])cc1)c1ccccn1 | 4.2
74 | CC(C)C/C(=N\N=C(/S)N/N=C(\S)Nc1ccccc1Cl)c1ccccn1 | 0.33
75 | C/C(=N\N=C(/S)N/N=C(\S)Nc1ccccn1)c1ccccn1 | 2
76 | COc1c(Cl)cccc1/N=C(\S)N/N=C(\S)N/N=C(\C)c1ccccn1 | 1
77 | C/C(=N\N=C(/S)N/N=C(\S)Nc1ccc(C#N)cc1)c1ccccn1 | 1.7
78 | C/C(=N\N=C(/S)N/N=C(\S)NC1CCCC1)c1ccccn1 | 9.8
79 | COc1ccccc1/N=C(\S)N/N=C(\S)N/N=C(\C)c1ccccn1 | 4.5

biological target: T1, Ribonucleoside-diphosphate reductase RR1 (Homo sapiens); assay: Inactivation of human ribonucleotide reductase at rate constant K inact; assay type: protein-complex assay; conditions: not given; summary of the method: as §3

Row | kinact | SMILES
80 | 0 h⁻¹ | C/C(=N\N=C(/S)N/N=C(\S)Nc1ccc(Cl)cc1)c1ccccn1
81 | 2 h⁻¹ | C/C(=N\N=C(/S)N/N=C(\S)Nc1ccc(C)cc1)c1ccccn1
82 | 3 h⁻¹ | C/C(=N\N=C(/S)N/N=C(\S)Nc1ccccc1C(F)(F)F)c1ccccn1
83 | 0 h⁻¹ | C/C(=N\N=C(/S)N/N=C(\S)Nc1cc(Cl)ccc1Cl)c1ccccn1
84 | 2 h⁻¹ | C/C(=N\N=C(/S)N/N=C(\S)Nc1cccc(Br)c1)c1ccccn1
85 | 0 h⁻¹ | C/C(=N\N=C(/S)N/N=C(\S)Nc1ccc(Cl)c([N+](=O)[O-])c1)c1ccccn1
86 | 0 h⁻¹ | C/C(=N\N=C(/S)N/N=C(\S)Nc1cccc(Cl)c1)c1ccccn1

Continued, compound first:

Row | SMILES | kinact
87 | C/C(=N\N=C(/S)N/N=C(\S)Nc1ccc([N+](=O)[O-])cc1)c1ccccn1 | 1.3 h⁻¹
88 | CC(C)C/C(=N\N=C(/S)N/N=C(\S)Nc1ccccc1Cl)c1ccccn1 | 0 h⁻¹
89 | C/C(=N\N=C(/S)N/N=C(\S)Nc1ccccn1)c1ccccn1 | 0 h⁻¹
90 | COc1c(Cl)cccc1/N=C(\S)N/N=C(\S)N/N=C(\C)c1ccccn1 | 0 h⁻¹
91 | C/C(=N\N=C(/S)N/N=C(\S)Nc1ccc(C#N)cc1)c1ccccn1 | 0 h⁻¹
92 | C/C(=N\N=C(/S)N/N=C(\S)NC1CCCC1)c1ccccn1 | 3 h⁻¹
93 | COc1ccccc1/N=C(\S)N/N=C(\S)N/N=C(\C)c1ccccn1 | 2.1 h⁻¹

biological target: T1, Ribonucleoside-diphosphate reductase RR1 (Homo sapiens); assay: Apparent enzyme activity measured as the ratio of HSV-1 and human enzyme inhibition induces; assay type: functional; conditions: Human alphaherpesvirus 1
Summary of the method: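 Apparent selectivity is the ratio of HSV-1 to human inhibition indices, each from eq 1 at 5 μM inhibitor or at the indicated concentration for each enzyme.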

Row | Apparent selectivity (HSV-1/human inhibition index ratio) | SMILES
94 | 38 | C/C(=N\N=C(/S)N/N=C(\S)Nc1ccc(Cl)cc1)c1ccccn1
95 | 3 | C/C(=N\N=C(/S)N/N=C(\S)Nc1ccc(C)cc1)c1ccccn1
96 | 1.8 | C/C(=N\N=C(/S)N/N=C(\S)Nc1ccccc1C(F)(F)F)c1ccccn1
97 | 240 | C/C(=N\N=C(/S)N/N=C(\S)Nc1cc(Cl)ccc1Cl)c1ccccn1
98 | 17 | C/C(=N\N=C(/S)N/N=C(\S)Nc1cccc(Br)c1)c1ccccn1
99 | 200 | C/C(=N\N=C(/S)N/N=C(\S)Nc1ccc(Cl)c([N+](=O)[O-])c1)c1ccccn1
100 | 80 | C/C(=N\N=C(/S)N/N=C(\S)Nc1cccc(Cl)c1)c1ccccn1

Further lines, the compound ahead of its results:

Row | SMILES | Apparent selectivity (HSV-1/human inhibition index ratio)
101 | C/C(=N\N=C(/S)N/N=C(\S)Nc1ccc([N+](=O)[O-])cc1)c1ccccn1 | 9.1
102 | CC(C)C/C(=N\N=C(/S)N/N=C(\S)Nc1ccccc1Cl)c1ccccn1 | 70
103 | C/C(=N\N=C(/S)N/N=C(\S)Nc1ccccn1)c1ccccn1 | 33
104 | COc1c(Cl)cccc1/N=C(\S)N/N=C(\S)N/N=C(\C)c1ccccn1 | 26
105 | C/C(=N\N=C(/S)N/N=C(\S)Nc1ccc(C#N)cc1)c1ccccn1 | 17
106 | C/C(=N\N=C(/S)N/N=C(\S)NC1CCCC1)c1ccccn1 | 1.3
107 | COc1ccccc1/N=C(\S)N/N=C(\S)N/N=C(\C)c1ccccn1 | 5.1

Source: ChEMBL document CHEMBL1126084, “2-Acetylpyridine thiocarbonohydrazones. Potent inactivators of herpes simplex virus ribonucleotide reductase” (J Med Chem, 1992)
